The series in a line: Toxicity liver stage against HepG2, at 10uM. The series is classed as cell-based. Also noted: test concentration 10 uM, cell line HepG2-A16-CD81EGFP. To be noted: human, HepG2-A16-CD81EGFP cells; read-out: INHIBITION
The method in brief: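 Uninfected HepG2-A16-CD81EGFP cells, 3 × 10^3 per well, 1536-well, plated on prespotted compound at 10 μM final, parasite-free screening media added to match infected plates; puromycin 10 μM positive, DMSO 0.5% negative; run in parallel with 48 h PbLuc assay at 37 °C, 5% CO2; viability by CellTiter-Glo luminescence, normalized to controls.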
As for `CCCNC(=O)C1CCCN(c2ccc3nncn3n2)C1` (configuration not stated), the cytotoxicity at 10 µM stood at 10.7%.

As for `O=C(NCC(O)c1ccsc1)Nc1cccs1` (configuration not stated), the cytotoxicity at 10 µM was -8.29%.

`O=C(Nc1nc2c(s1)CN(S(=O)(=O)C1CC1)CC2)C1CC1`: the cytotoxicity at 10 µM is -0.849%.

Take `COc1ccc(C(=O)N2CCO[C@H]3[C@@H](OCC4CC4)CC[C@@H]32)cc1F`: the cytotoxicity at 10 µM worked out at 19.1%.

Regarding `CCN1C(=O)CC(c2cccnc2)C12CCN(c1ncc(F)cn1)CC2` (configuration not stated), the cytotoxicity at 10 µM was -8.59%.

As to `CCOC1CC2(CCN(c3cnccn3)CC2)c2ccccc21` (configuration not stated), the cytotoxicity at 10 µM turned out to be 5.54%.

Turning to `CCOCc1cncc2c1CCN(S(=O)(=O)c1cccc(C)c1)C2`, the cytotoxicity at 10 µM turned out to be 13.6%.

Consider `O=S(=O)(C1CC1)N1CCc2ncnc(-c3ccc(F)cc3)c2CC1`, for which the cytotoxicity at 10 µM was -66.5%.

`Cc1ccc(C(=O)N2C[C@@H]3CN(S(C)(=O)=O)CCO[C@@H]3C2)o1`: the cytotoxicity at 10 µM is -2.42%.

For `Cc1nc(N2CCOCC2)nc2c1CCN(c1nccs1)CC2`, the cytotoxicity at 10 µM amounted to 7.37%.

As for `Cc1ccc(N2CC[C@@H]3O[C@@H](c4ccncn4)C[C@H]3C2)nn1`, the cytotoxicity at 10 µM was 10.8%.

Consider `CCN1CCC2(CC1)CN(C(C)=O)c1ccc(C)cc12`, for which the cytotoxicity at 10 µM came to 3.98%.

In the case of `CCC1=NN2C(=N)/C(=C/c3cccc(Cl)c3)C(=O)N=C2S1`, the cytotoxicity at 10 µM is -11.8%.

In the case of `CCC(C)NC(=O)Cn1ncc2c1c(C)nn2CC` (configuration not stated), the cytotoxicity at 10 µM stood at 3.24%.

For the molecule `Cc1nc2c(N3CCN(Cc4ccccc4)CC3)nc(N)nc2n1C`, the cytotoxicity at 10 µM stood at 5.61%.

For `CC(C)n1cc(N2CC(C(=O)N3CCc4ccccc4C3)CC2=O)cn1` (configuration not stated), the cytotoxicity at 10 µM was -153%.

Regarding `CC(=O)N1CCC(C)(c2cc(C(=O)NCC(C)(C)C)nc(C)n2)CC1`, the cytotoxicity at 10 µM is 6.93%.

Take `CC(C)c1nccn1-c1nccnc1C1CCCN1Cc1cccnc1` (configuration not stated): the cytotoxicity at 10 µM came to 7.77%.

On to `Cc1cc(N2CCOC(C)(C(=O)N(C)C)C2)ncn1` (configuration not stated), for which the cytotoxicity at 10 µM was -0.277%.

On to `CCC(=O)N1CCC(c2ncc3c(n2)CCNC3)CC1`, for which the cytotoxicity at 10 µM is -22.5%.

In the case of `O=c1c2ccccc2nc2n1C(CSc1cccc(C(F)(F)F)c1)CN2` (configuration not stated), the cytotoxicity at 10 µM is 12.9%.

With `CC(C)N(C(=O)Cn1nnnc1CCc1ccccc1)C(C)C`, the cytotoxicity at 10 µM was 7.1%.

Turning to `CCc1ccc2c(c1)C(CCNC(=O)Cc1cccc(F)c1)C(=O)N2` (configuration not stated), the cytotoxicity at 10 µM was -49.1%.

As to `Cc1ccc(-c2noc(CNCC3CN(C)CCO3)n2)cc1F` (configuration not stated), the cytotoxicity at 10 µM is -1.51%.

With `Cc1nc(CN2CCOC3(CCCC3)C2)oc1C`, the cytotoxicity at 10 µM came out at 4.56%.

In the case of `COc1ccccc1/C=C/CNCC1CCc2nncn2C1` (configuration not stated), the cytotoxicity at 10 µM was found to be 3.91%.

As to `Cc1cc(N(Cc2ccccn2)C2CC2)n2nc(C(F)(F)F)nc2n1`, the cytotoxicity at 10 µM was -5.83%.

As for `COc1ccccc1CNC(=O)COc1ccc2c(c1)OCC2O` (configuration not stated), the cytotoxicity at 10 µM is -3.75%.

As for `CC(C)c1nn(C)c(Cl)c1CNCCn1cccn1`, the cytotoxicity at 10 µM is -9.11%.

Consider `CCC(O)CN(c1ccccc1)S(=O)(=O)c1cnc(C)s1` (configuration not stated), for which the cytotoxicity at 10 µM was -45.6%.

With `Cc1noc(C2CCN(Cn3cc(Cl)cn3)CC2)n1`, the cytotoxicity at 10 µM was -11.1%.

On to `Cc1nc(CN2CCCc3cc(OC(F)(F)F)ccc32)oc1C`, for which the cytotoxicity at 10 µM is 0.889%.

Consider `O=C(c1ccc(-n2ccnc2)nc1)N1CCN2CCCCC2C1` (configuration not stated), for which the cytotoxicity at 10 µM is -5.95%.

Consider `Cc1ccc(C2CCCN2S(=O)(=O)N(C)Cc2cnccn2)o1` (configuration not stated), for which the cytotoxicity at 10 µM came to 0.78%.

Turning to `CCS(=O)(=O)c1ccc(N2CCC(NC(=O)C3CCCCC3)CC2)cc1`, the cytotoxicity at 10 µM worked out at 12%.

For `CC(=O)N1CCc2cc(Cl)cc(Cl)c2C1`, the cytotoxicity at 10 µM was determined as 11.2%.

In the case of `CCC(=O)N(CC)C(c1cccnc1)c1ccc2c(c1)CCO2` (configuration not stated), the cytotoxicity at 10 µM was found to be 2.94%.

As for `CCCNC(=O)c1cc(Br)cc(S(=O)(=O)N2CCOCC2)c1F`, the cytotoxicity at 10 µM is -5.12%.

Consider `COc1ccc(N(C(=O)c2ccc(C)nc2)C(C)C)cc1F`, for which the cytotoxicity at 10 µM is -3.17%.

`CCOc1ccccc1C(CC(=O)Nc1ccccc1)NC(C)=O` (configuration not stated): the cytotoxicity at 10 µM is -2.86%.

With `CNS(=O)(=O)c1ccc(CNC(=O)c2cc(-c3ccccn3)no2)cc1`, the cytotoxicity at 10 µM is -11.4%.

`CC(C)c1ccc(S(=O)(=O)NC2(CC(N)=O)CCC2)cc1`: the cytotoxicity at 10 µM is -2.77%.

For the molecule `CCCN(C(=O)CNC1CCc2ncnn2C1)C1=CCCCC1` (configuration not stated), the cytotoxicity at 10 µM was determined as 1.76%.

In the case of `CC(C)c1ncc(Cl)c(C(=O)N2CCN3CCCCC3C2)n1` (configuration not stated), the cytotoxicity at 10 µM was 4.77%.

`O=S(=O)(NCc1ccc(S(=O)(=O)N2CCCC2)s1)c1ccc(Cl)cc1`: the cytotoxicity at 10 µM was -44%.

Take `CC(C)c1noc(OCc2cccc(S(=O)(=O)N(C)C)c2)n1`: the cytotoxicity at 10 µM was -45.9%.

As to `CN(CCN1CCOC1=O)CC(=O)Nc1ccc(Cl)c(Cl)c1`, the cytotoxicity at 10 µM is -52.4%.

Consider `CCC(CC)CNCC1(S(C)(=O)=O)CCOCC1`, for which the cytotoxicity at 10 µM was determined as 0.354%.

As to `Cc1ncc(CN(C)CC(O)c2cccc(C(F)(F)F)c2)s1` (configuration not stated), the cytotoxicity at 10 µM turned out to be 1.86%.

`Cn1cccc(NC(=O)N2CCC(COCc3ccccc3)C2)c1=O` (configuration not stated): the cytotoxicity at 10 µM worked out at 3.67%.

For the molecule `COc1c(CNC2CCCc3ccccc32)c(C)nn1C` (configuration not stated), the cytotoxicity at 10 µM is -0.808%.

With `O=C(c1ccoc1)N1CC[C@@H]2O[C@@H](COCC3CCOCC3)CC[C@@H]21`, the cytotoxicity at 10 µM is -76.2%.

For `CC(C)NC(=O)N1CCC2(COCc3cnc(-c4cccnc4)nc32)C1` (configuration not stated), the cytotoxicity at 10 µM worked out at 1.77%.

For the molecule `Cc1cc(N2CCC3(CCCN(CCO)C3=O)C2)nc(C)c1C#N` (configuration not stated), the cytotoxicity at 10 µM was found to be 7.41%.

For the molecule `CCc1ncc(CN2CCC(CCc3ccccc3)CC2)cn1`, the cytotoxicity at 10 µM is -175%.

For `CC1CCN(S(=O)(=O)N2C[C@H](c3ccccc3)[C@@H](N)C2)CC1`, the cytotoxicity at 10 µM was -12.1%.

`CCc1ncc(C(=O)N2CCCN(C3CCCCC3)CC2)cn1`: the cytotoxicity at 10 µM is -5.1%.

Turning to `CCOCc1nc2c(c(NC(CC)c3ccncc3)n1)CCNCC2` (configuration not stated), the cytotoxicity at 10 µM was -0.0944%.

With `Cc1nn(C)c(C)c1CN(C(=O)c1cc(Cl)c[nH]c1=O)C(C)C`, the cytotoxicity at 10 µM is -3.25%.

In the case of `COc1cc(F)ccc1-c1cc(CO)ccn1`, the cytotoxicity at 10 µM was 6.58%.

Take `COc1cc(C)ccc1OCc1nc(C(=O)N2CCCC2)co1`: the cytotoxicity at 10 µM is -42.5%.

Consider `c1cn(CC2CC2)c(C2CCN(CCC3CCOC3)CC2)n1` (configuration not stated), for which the cytotoxicity at 10 µM is -8.64%.

For the molecule `CCCN(Cc1ccc(OC)nc1)Cc1ccccc1OC`, the cytotoxicity at 10 µM is -5.85%.

As to `c1ccc(COC2CCN(Cc3cc4n(n3)CCCNC4)CC2)nc1`, the cytotoxicity at 10 µM came to 2.59%.

As for `COC(=O)CC1CCN(C(=O)Nc2ccc(-c3ccn[nH]3)cc2)C1` (configuration not stated), the cytotoxicity at 10 µM amounted to 3.57%.

As for `CCN1CCN(C2(C(=O)NC3CCCC3)Cc3ccccc3C2)CC1`, the cytotoxicity at 10 µM was -13.8%.

For the molecule `C[C@@H]1CN(C(=O)CCCN2CCOCC2)C[C@@]1(O)C1CC1`, the cytotoxicity at 10 µM is 4.39%.

`Cc1cc(C(=O)N2CCCC3(CN(C)C(=O)O3)C2)c2ccc(F)cc2n1` (configuration not stated): the cytotoxicity at 10 µM came to 3.05%.

With `Cc1ccsc1CN1CCC(c2cc(C(C)C)n[nH]2)CC1`, the cytotoxicity at 10 µM came out at 1.13%.

In the case of `O=C(C1CNCCO1)N1CCCC(c2ccccc2)(c2ccccc2)C1` (configuration not stated), the cytotoxicity at 10 µM was found to be 12.2%.

`Cc1nc(-c2cccc(N3CCC(NC4CCOCC4)CC3)c2)cs1`: the cytotoxicity at 10 µM is -10.1%.

`CCOc1ccccc1C(=O)N1CCCC(O)(CN(C)C)C1` (configuration not stated): the cytotoxicity at 10 µM is -1.73%.

Consider `Cn1ccnc1CN1CCCC(CCc2ccc(F)c(F)c2)C1` (configuration not stated), for which the cytotoxicity at 10 µM is -6.9%.

For the molecule `OCCNc1cc(-c2nccnc2N2CCCC2)c2cc[nH]c2n1`, the cytotoxicity at 10 µM is -7.57%.

In the case of `CS(=O)(=O)N1CCC(O)(Cn2c(C3CC3)nc3ccccc3c2=O)CC1`, the cytotoxicity at 10 µM was determined as 3.06%.

In the case of `CC(C)(C)OC(=O)N1CCN(C(=O)CCn2cccn2)CC1`, the cytotoxicity at 10 µM was -14.6%.

In the case of `CCc1nc(C2CCCN(C(=O)c3ccccc3O)C2)no1` (configuration not stated), the cytotoxicity at 10 µM is -7.39%.

Take `O=C(NCC(=O)N1CCCC1)c1nn(-c2ccccc2F)cc1O`: the cytotoxicity at 10 µM came out at 6.53%.

Regarding `O=C(O)c1cccc(S(=O)(=O)N2CCOc3ccccc32)c1`, the cytotoxicity at 10 µM was -5.92%.

`O=C(CCc1ccco1)N1CCCC(n2cccn2)C1` (configuration not stated): the cytotoxicity at 10 µM is -8.8%.

Take `CCNc1cc2c(nn1)CCN(C(=O)c1ccsc1)C2`: the cytotoxicity at 10 µM was -13.7%.

Consider `CN1CCN(c2cc(CNC(=O)Cn3cccn3)ccn2)CC1`, for which the cytotoxicity at 10 µM is -11.6%.

Consider `Cc1csc(N2CCCN(C(=O)c3csc(C)n3)CC2)n1`, for which the cytotoxicity at 10 µM is -3.96%.

As for `CCc1noc(C(C)N2CCC(O)CC2)n1` (configuration not stated), the cytotoxicity at 10 µM turned out to be 0.26%.

On to `CCn1ccnc1CN1CCOC(Cn2cccn2)C1` (configuration not stated), for which the cytotoxicity at 10 µM was -14.7%.

In the case of `Cc1ccc(NS(=O)(=O)c2cc3c(c(C(=O)O)c2)OCCO3)cc1C`, the cytotoxicity at 10 µM is -15.3%.

For `c1cnnc(NCC2CN(CCN3CCCCC3)CCO2)c1` (configuration not stated), the cytotoxicity at 10 µM was -11.9%.

As for `CCn1c(C)cc(C(=O)N2CCCC(n3nc(C)nc3C)C2)c1C` (configuration not stated), the cytotoxicity at 10 µM is -11.4%.

On to `Cc1cccc(-c2nc(CN3CCc4c(ncn4C)C3)no2)c1`, for which the cytotoxicity at 10 µM is -9.42%.

`Cc1csc(N2CCCN(C(=O)c3c(C)oc(C)c3C)CC2)n1`: the cytotoxicity at 10 µM was 3.75%.

Take `Cc1nc(C2CCCN2Cc2ncc(C(C)C)o2)no1` (configuration not stated): the cytotoxicity at 10 µM was 4.31%.

Turning to `CC1CCN(S(=O)(=O)NCc2ccccc2Cn2cncn2)CC1`, the cytotoxicity at 10 µM was -2.72%.

As to `Cc1cnn(CCC(=O)N2CCCC(c3nc(C)no3)C2)c1` (configuration not stated), the cytotoxicity at 10 µM was -1.59%.

Take `Cc1cnn(CC2CCCN2Cc2nc3ccccc3nc2C)c1` (configuration not stated): the cytotoxicity at 10 µM is -1.35%.

For `O=C([C@@H]1CCO[C@@H]2CCN(Cc3ccsc3)C[C@@H]21)N1CCCC1`, the cytotoxicity at 10 µM was -81.4%.

With `O=C(NC1CC1)[C@H]1C[C@H]2OCC[C@H]2N(Cc2ccc3ccccc3n2)C1`, the cytotoxicity at 10 µM is -62.6%.

For `CN(C)[C@@H]1CCN(C(=O)c2ccsc2)[C@H]1Cc1cccnc1`, the cytotoxicity at 10 µM is -66.7%.

(Values after ChEMBL document CHEMBL4513216, “Probing the Open Global Health Chemical Diversity Library for Multistage-Active Starting Points for Next-Generation Antimalarials” (ACS Infect Dis, 2020).)
